From ChEMBL document CHEMBL2177013, “Synthesis and biological evaluation of tylophorine-derived dibenzoquinolines as orally active agents: exploration of the role of tylophorine e ring on biological activity” (J Med Chem, 2012)

What was measured:
[1] = Growth inhibition of human HONE1 cells; type: functional
Summary of the method: (§1)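 Cells seeded per well: NUGC-3 4500, HONE-1 6000, MCF-7 6500, NCI-H460 2500, HepG2 10000, A549 5000; A549 grown in RPMI 1640 with 2 g/L NaHCO₃, 2 mM L-glutamine and 10% FBS. GI₅₀ = concentration giving 50% growth inhibition, mean of at least three experiments each in duplicate. Paclitaxel served as positive control.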

NCI-H460 = assay: Growth inhibition of human NCI-H460 cells; type: functional; summary of the method: as §1
HepG2 = assay: Growth inhibition of human HepG2 cells; type: functional; summary of the method: as §1
A549 = assay: Growth inhibition of human A549 cells; type: functional; summary of the method: as §1
MCF7 = assay: Growth inhibition of human MCF7 cells; type: functional; summary of the method: as §1
NUGC-3 = assay: Growth inhibition of human NUGC3 cells; type: functional; summary of the method: as §1
[2] = system: Transmissible gastroenteritis virus; assay: Antiviral activity against Transmissible gastroenteritis virus infected in ST cells pre-treated 2 hrs before virus infection measured 6 hrs post virus infection by immunofluorescent assay; type: functional, organism-based; conditions: Alphacoronavirus 1, ST
Summary of the method: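 ST cells, with or without 2 h compound pretreatment (10 concentrations), infected with TGEV at MOI 10. Immunofluorescence with anti-spike and anti-nucleocapsid antibodies at 6 hpi. EC50 from dose–response curves, mean of at least three experiments, each in duplicate.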

Structure (SMILES) | GI50 [1] [µM] | GI50 (NCI-H460) [µM] | GI50 (HepG2) [µM] | GI50 (A549) [µM] | GI50 (MCF7) [µM] | GI50 (NUGC-3) [µM] | EC50 [2] [µM]
CC(=O)O[C@H]1C(=O)[C@@]2(C)[C@H]([C@H](OC(=O)c3ccccc3)[C@]3(O)C[C@H](OC(=O)[C@H](O)[C@@H](NC(=O)c4ccccc4)c4ccccc4)C(C)=C1C3(C)C)[C@]1(OC(C)=O)CO[C@@H]1C[C@@H]2O [PACLITAXEL] | 0.02 | 0.03 | 0.18 | 0.06 | 0.03 | 0.02 | –
COc1cc2c3c(c4cc(OC)c(OC)cc4c2cc1OC)CN(CC(C)C)CC3 | 1.72 | 0.87 | 1.81 | 1.32 | 0.91 | 1.04 | 1.36
COc1cc2c3c(c4cc(OC)c(OC)cc4c2cc1OC)CN(C1C=CCCC1)CC3 (stereo unspecified) | 2.53 | 2.3 | 3.64 | 1.92 | 2.21 | 1.88 | 2.99
CCN1CCc2c(c3cc(OC)c(OC)cc3c3c(OC)c(OC)c(OC)cc23)C1 | 1.99 | 0.87 | 2.5 | 1.41 | 1.18 | 1.7 | 1.14
CCN1CCc2c(c3cc(OC)ccc3c3cc(OC)c(OC)cc23)C1 | 4.87 | 3.39 | 4.01 | 4.38 | 3.12 | 3.48 | 14.2
CCC(C)N1CCc2c(c3cc(OC)c(OC)cc3c3cc(OC)c(OC)cc23)C1 (stereo unspecified) | 1.15 | 0.45 | 0.51 | 0.53 | 0.4 | 0.44 | 0.73
CCCN1Cc2c(c3ccc(OC)cc3c3cc(OC)c(OC)cc23)C(O)C1 (stereo unspecified) | 0.14 | 0.05 | 0.11 | 0.05 | 0.11 | 0.11 | 0.12
COc1cc2c3c(c4cc(OC)c(OC)cc4c2cc1OC)CN(CCCOC1CCCCO1)CC3 (stereo unspecified) | 9.65 | 7.49 | 14 | 3.78 | 9.8 | 8.22 | 30.8
COc1cc2c3c(c4cc(OC)c(OC)cc4c2cc1OC)CN(CCCO)CC3 | 16.6 | 9.41 | 16.9 | 5.47 | 7.14 | 6.63 | 19.3
CCCCCN1CCc2c(c3cc(OC)c(OC)cc3c3cc(OC)c(OC)cc23)C1 | 6.2 | 6.11 | 8.05 | – | 9.51 | 7.67 | 6.53
CCCCN1CCc2c(c3cc(OC)c(OC)cc3c3cc(OC)ccc23)C1 | 4.77 | 3.51 | 4.04 | 2.39 | 4.73 | 3.99 | 5.6
COc1cc2c3c(c4cc(OC)c(OC)cc4c2cc1OC)CN(CCC1OCCO1)CC3 | 6.13 | 4.15 | 6.49 | 4.82 | 4.6 | 4.95 | 31.9
COc1cc2c3c(c4cc(OC)c(OC)cc4c2cc1OC)CN(CCCN)CC3 | 21.1 | 11.7 | 36.9 | 6.04 | 15.3 | 10.3 | 23.4
CCCCN1CCc2c(c3cc(OC)c(OC)cc3c3c(OC)c(OC)c(OC)cc23)C1 | 4.06 | 2.68 | 5.01 | 3.01 | 3.19 | 2.54 | 2.92
